Reference: ChEMBL document CHEMBL1629660, “Pharmacodynamics of tigecycline against phenotypically diverse Staphylococcus aureus isolates in a murine thigh model” (Antimicrob Agents Chemother, 2009)

Experiments:
[1] = fAUC/MIC in hospital-acquired methicillin-resistant Staphylococcus aureus isolate 152-infected neutropenic ICR mouse at stasis dose; type: functional
Outline: (§1)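 Single-dose serum PK in infected neutropenic mice (sc 6.25–50 mg/kg; HPLC; two-compartment fit; AUC by trapezoidal rule; lower doses simulated). Free fraction from ultrafiltration of spiked mouse serum, in triplicate. Free exposures divided by modal MIC and plotted against 24-h log10 CFU change with a sigmoidal Emax model; EI50, EI80 and stasis values read from the fitted curves.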

[2] = Elimination half life in neutropenic ICR mouse infected with methicillin-sensitive Staphylococcus aureus ATCC 29213 at 50 mg/kg, sc by HPLC; type: ADME, organism-based; set-up: dose 50 mg/kg, route subcutaneous; settings: in vivo, read-out: beta t1/2 (converted)
Outline: (§2)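 Neutropenic female ICR mice (cyclophosphamide 150 and 100 mg/kg ip, 4 days and 1 day before inoculation), both thighs inoculated im with ~10^7 CFU/ml of ATCC 29213. Single sc doses of 50, 25, 12.5 or 6.25 mg/kg. Cardiac blood taken from groups of six at 8–12 times over 0.5–24 h. Serum measured by HPLC (linear 0.05–5 µg/ml). Two-compartment fit by nonlinear least squares; AUC by trapezoidal rule.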

[3] = test system: Staphylococcus aureus; experiment: Antimicrobial activity against hospital-acquired methicillin-resistant Staphylococcus aureus isolate 152 infected in neutropenic ICR mouse assessed as change in bacterial load after 24 hrs; type: functional
Outline: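 Female ICR mice (~25 g) made neutropenic with cyclophosphamide 150 and 100 mg/kg ip, 4 and 1 days before infection. Each thigh inoculated im with 0.1 ml of ~10^7 CFU/ml from an overnight subculture. Tigecycline sc (0.2 ml) given 2 h later as single or multiple doses of 1.56–50 mg/kg, 1.56–400 mg/kg/day, 3 mice/group. Saline-injected controls. Thighs harvested at 24 h, homogenized in saline, plated on blood agar; log10 CFU change vs 0-h controls.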

[4] = r2 for fCmax/MIC in methicillin-sensitive Staphylococcus aureus ATCC 29213-infected neutropenic ICR mouse
[5] = fAUC/MIC in hospital-acquired methicillin-resistant Staphylococcus aureus isolate 56-infected neutropenic ICR mouse at stasis dose; type: functional; outline: as §1
[6] = Tmax in neutropenic ICR mouse infected with Staphylococcus aureus ATCC 29213 at 12.5 mg/kg, sc by HPLC; type: ADME, organism-based; set-up: dose 12.5 mg/kg, route subcutaneous; settings: in vivo; outline: as §2
[7] = r2 of fCmax/MIC in hospital-acquired methicillin-resistant Staphylococcus aureus isolate 152-infected neutropenic ICR mouse
[8] = fAUC/MIC in community acquired methicillin-resistant Staphylococcus aureus isolate 156 infected-immunocompetent ICR mouse at 12.5 […], sc QD; type: functional
Outline: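 Derived from neutropenic-mouse serum PK (HPLC, two-compartment fit) with ultrafiltration protein-binding correction, divided by modal MIC.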

With `CN(C)c1cc(NC(=O)CNC(C)(C)C)c(O)c2c1C[C@H]1C[C@H]3[C@H](N(C)C)C(O)=C(C(N)=O)C(=O)[C@@]3(O)C(O)=C1C2=O` [TIGECYCLINE] the fAUC/MIC [1] was 1.6, the half-life [2] was 7.36 h and the log10CFU/ml [3] was 1.8. It also gave a r2 [4] of 0.974, a fAUC/MIC [5] of 2.5 and a Tmax [6] of 0.45 h. The r2 [7] was 0.953 and the fAUC/MIC [8] was 8.8.
